Screening results as filed in PubChem.
TIM10 inh: growth inhibitors of isogenic TIM10 control yeast, primary screen, counter-screen for tim10-1 yeast inhibitor project, luminescence, uHTS | actives 1.4% (n = 330,000) | S. cerevisiae TIM10 strain growth, BacTiter-Glo luminescence, 24 h | AID 463195, 2010 | inhibition, % at 10 µM;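 active = inhibition of 40% or more at the single tested concentration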;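 also: wild-type TIM10 isogenic control strain grown at permissive 25 °C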
UPR CHOP act: activators of apoptotic CHOP UPR arm, primary screen, cell-based, CHO-CHOP luciferase reporter, luminescence, uHTS; UPR activation; percent of tunicamycin response over DMSO baseline; activation, % at 10 µM; actives 0.34% (n = 330,000); AID 449763, 2010;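 active = at 10 µM dose, activation of 40% or more, normalized to positive control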;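 also: 100% = tunicamycin at 10 µg/mL and 0% = DMSO alone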
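Dosing – one dose, 10 µM in 0.5% DMSO · System – CHO-CHOP cells, stable luciferase reporter of PERK-eIF2a-CHOP signalling · Input – 500 cells/well · Control set – tunicamycin 10 µg/mL final as positive, DMSO-only wells as negative · Timing – 6 h compound treatment, 37 °C · Measure – % activation vs tunicamycin · Technique – luminescence read with Steady-Glo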
tim10-1 inh: growth inhibitors of tim10-1 mutant yeast, primary screen, luminescence, uHTS; S. cerevisiae tim10-1 ts strain growth, BacTiter-Glo, 24 h; inhibition, % at 20 µM; actives 2.2% (n = 330,000); AID 463190, 2010;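 active = inhibition of at least 40%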;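 also: mutant grown at 25 °C; 0% = DMSO wells with yeast and 100% = wells holding no yeast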
tim23-1 inh: growth inhibitors of tim23-1 mutant yeast, primary screen, luminescence, uHTS; S. cerevisiae tim23-1 growth, BacTiter-Glo luminescence, 24 h; inhibition, % at 20 µM; actives 1.3% (n = 330,000); AID 463212, 2010;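 active = growth inhibition of the mutant yeast at or above 50%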;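 also: temperature-sensitive mutant grown at 25 °C; plate controls were DMSO-treated mutant yeast for no effect and medium wells lacking yeast for full effect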
XBP1 UPR activ: activators of adaptive XBP1 UPR arm, primary screen, cell-based, CHO-XBP1 luciferase reporter, luminescence, uHTS; actives 0.33% (n = 330,000); AID 463104, 2010; IRE1-XBP1 UPR activation; percent of tunicamycin response, DMSO as zero; activation, % at 20 µM;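 active = versus positive control, 20 µM dose yields 30% or more activation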;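 also: 100% = tunicamycin at 10 µg/mL and 0% = DMSO only wells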
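Material: CHO cell line with stable XBP1 luciferase reporter; schedule: 16-18 h cell attachment at 37 °C, then 6 h compound exposure; signal: glow luminescence from Steady-Glo reagent; medium: serum-containing F12 medium, 10% FBS; benchmarks: tunicamycin 10 µg/mL and vehicle-only wells; read-out: percent activation relative to tunicamycin reference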
UPR XBP1 confirm: IRE1-XBP1 UPR arm activators, confirmation, cell-based, CHO-XBP1 luciferase reporter, luminescence, single concentration | activation, % at 20 µM | actives 63% (n = 1,000) | shares compounds with XBP1 UPR activ | AID 485299, 2010;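 active = reporter signal at least 30% of the positive control's activation in two or more of four replicate wells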;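 also: plate controls were DMSO negative control for no effect and tunicamycin 10 µg/mL positive control for full effect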
* = called active by the depositor; nt = not tested or not shown. An excerpt weighted towards active compounds, which were near 3.9% of everything screened.

SMILES	TIM10 inh	UPR CHOP act	tim10-1 inh	tim23-1 inh	XBP1 UPR activ	UPR XBP1 confirm
COC(=O)CSc1nc(N)c2c3c(sc2n1)C(c1ccccc1)SC(c1ccccc1)C3 (configuration not stated)	37	-7	31	25	38*	14
CCOC(=O)c1sc(-c2ccccc2)cc1NC(=O)Nc1ccc([N+](=O)[O-])cc1	8	16	8	10	199*	163*
COc1cccc(CC(=O)OCC(=O)c2cc(OC)c(OC)c(OC)c2)c1	18	0	22	31	0	nt
CCCCCOCC(O)CCC(=O)NN (configuration not stated)	-1	-2	5	4	34*	-3
CCOc1ccc(C(=O)CCC(=O)Nc2cccc(S(=O)(=O)N3CCCCC3)c2)cc1	8	1	12	11	0	nt
CCN=C1S/C(=C\c2cn(CC(=O)NCc3ccco3)c3ccccc23)C(=O)N1CC	6	0	4	-3	116*	97*
Cc1ccc(/C=C2/Sc3ccc(C(=O)NCc4ccccn4)cc3NC2=O)cc1	-8	7	18	5	32*	0
CC(=O)c1cccc(S(=O)(=O)Nc2ccccc2N2CCOCC2)c1	7	2	2	21	0	nt
S=C(Nc1cccc(Cl)c1)NC1CCCCC1	14	0	26	16	37*	-1
CCN(c1ccc(NC(=O)c2ccc(N3CCCC3=O)cc2)cc1)C(C)C	-7	2	-5	-21	-4	nt
N#C/C(=N\Nc1cccc([N+](=O)[O-])c1)C(=O)c1ccc(Br)cc1	24	2	28	28	1	nt
O=C(NCCCn1ccnc1)c1nn2c(C(F)(F)F)cc(-c3ccc(Br)cc3)nc2c1Cl	33	2	24	12	37*	94*
N#CCn1c(Cc2ccccc2)nc2ccccc2c1=O	4	1	6	10	32*	0
CCCCCCCCCCOC(=O)Cn1c(COc2ccccc2)[n+](C)c2ccccc21	19	10	-6	-40	72*	26
CCc1ccc2[nH]c3nc(SCc4nnc(-c5ccc(C)cc5)o4)nnc3c2c1	-5	10	15	-4	95*	93*
COc1cc(CN2CCCCC2)ccc1OCc1ccccc1	-8	4	-24	3	37*	1
COc1ccc(N2CCN(S(=O)(=O)c3cc4c(cc3C)NC(=O)CO4)CC2)cc1	-19	2	-9	-7	-2	nt
COc1ccccc1CN1C(=NC(=O)C2CCCCC2)SC2CS(=O)(=O)CC21 (configuration not stated)	-2	-2	4	-5	-2	nt
CS(=O)(=O)NCc1ccccc1Br	-3	3	-10	-7	-1	nt
CC(=O)c1cccc(NC(=S)N2CCN(CCN3C(=O)c4cccc5cccc(c45)C3=O)CC2)c1	10	36	3	1	159*	-1
Cn1c(CSc2nc3ccccc3n2C)nc2ccccc21	2	1	4	3	-1	nt
O=C1C2C3C=CC(CC3)C2C(=O)N1/N=C/c1ccc(O)c(O)c1 (configuration not stated)	2	23	12	9	45*	18
Cc1cc(C)cc(-n2nnnc2SCC(=O)Nc2nc(-c3ccc(Cl)cc3)cs2)c1	15	0	19	12	34*	15
CCCCCn1c(N)c(-c2nc3ccccc3o2)c2c([N+](=O)[O-])nn(CC)c(=O)c21	-8	16	7	1	38*	53*
Cc1ccc(C(=O)OCC(=O)Nc2ccccc2C(F)(F)F)cc1S(=O)(=O)N1CCCCC1	-6	1	4	18	-2	nt
SMILES	TIM10 inh	UPR CHOP act	tim10-1 inh	tim23-1 inh	XBP1 UPR activ	UPR XBP1 confirm
CCOc1ccsc1C(=O)OC	8	0	-14	2	-3	nt
CCOC(=O)c1ccc(N=c2sc(C(=O)OC)cc(=O)n2-c2ccc(C(=O)OCC)cc2)cc1	24	7	15	20	3	nt
COc1ccc(/C=C2\SC(=S)N(CCCC(=O)Nc3cc(C)on3)C2=O)cc1OC	-13	1	-3	0	42*	2
Cc1ccc(F)cc1NC(=O)CSCc1nc2sc(C)c(C)c2c(=O)[nH]1	2	-1	24	12	1	nt
CCOc1cc(/C=N/N=C(/N)c2nonc2N)cc(Br)c1OCc1ccc(Cl)cc1	18	2	8	15	70*	142*
Cc1ccc(-c2[nH]ncc2/C=N/n2c(COc3ccccc3)nc3ccccc3c2=O)cc1	16	5	22	25	37*	45*
CC1CN(S(=O)(=O)c2ccc(C(=O)Nc3nc(-c4cc5ccccc5o4)cs3)cc2)CC(C)O1 (configuration not stated)	11	13	1	-11	48*	134*
Cc1ccc2nc(Nc3nc(C)cc(-c4ccccc4)n3)[nH]c(=O)c2c1	9	7	-1	-15	31*	62*
CN=c1scc(C)n1/N=C/c1ccc(O)cc1O	23	-1	3	47	-2	nt
COc1ccc(C(=O)O/N=C/c2c(C(F)(F)F)nn(C)c2SCc2ccccc2Cl)cc1	9	15	8	16	62*	83*
Cc1ccccc1OCc1nc(-c2ccc(NC(=O)c3ccco3)cc2)no1	22	2	6	7	-1	nt
COc1cccc(-c2nn(-c3ccccc3)cc2C(=O)Nc2nccs2)c1	30	6	31	25	3	nt
CCc1nnc(NC(=O)c2ccc(-c3ccc([N+](=O)[O-])cc3Cl)o2)s1	11	0	17	15	6	nt
Cc1[nH]c2ccccc2c1/C=C/c1nc2ccccc2c(=O)n1-c1ccc([N+](=O)[O-])cc1	-5	9	11	12	47*	36*
CC(C)(C)c1ccc(-c2nc(C#N)c(N3CCC(C(N)=O)CC3)o2)cc1	6	-1	24	40	14	nt
